Experiment: Toxicity liver stage against HepG2, at 10uM
Type: cell-based
Parameters: test concentration 10 uM, cell line HepG2-A16-CD81EGFP
Conditions: human, HepG2-A16-CD81EGFP cells; read-out: INHIBITION
Summary of the method: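 Uninfected HepG2-A16-CD81EGFP cells, 3 × 10^3 per well, 1536-well, plated on prespotted compound at 10 μM final, parasite-free screening media added to match infected plates; puromycin 10 μM positive, DMSO 0.5% negative; run in parallel with 48 h PbLuc assay at 37 °C, 5% CO2; viability by CellTiter-Glo luminescence, normalized to controls.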

Row | Structure (SMILES) | cytotoxicity at 10 µM [%]
1 | Cn1nc(CN2CCCC2)c2c1CN(C(=O)c1ccc[nH]1)CC2 | 6.86
2 | CCN1CCN(C(C)(C)CNc2nc(C)cc(C3CCC3)n2)CC1 | 1.47
3 | CC(C)(C)c1nc2cc(NC(=O)Cn3ccc(=O)[nH]c3=O)ccc2o1 | -7.07
4 | COc1cccc(S(=O)(=O)CCNC(C)Cn2cccn2)c1 (stereo not given) | -3.34
5 | Cc1ccc(CN2CC[C@H]3OCC[C@@H](C(=O)N4CCCCO4)[C@@H]3C2)o1 | 3.54
6 | COc1c(C2CCCN2C(=O)c2ccnc(N(C)C)c2)c(C)nn1C (stereo not given) | 1.9
7 | Cc1cccnc1CC(C)NC1CCSCC1 (stereo not given) | 2.28
8 | O=C(C[C@@H]1COC[C@H]2CN(CC3CC3)C[C@@H]12)N1CCCCO1 | 4.08
9 | Fc1ccc(C(CNc2ccncn2)N2CCCCC2)cc1 (stereo not given) | -1.88
10 | Cc1nccc(C(=O)NC(COCC(C)C)c2ccco2)n1 (stereo not given) | -10.7
11 | Oc1ccc(N(CCc2ccccc2)CCn2cncn2)cc1 | 4.21
12 | COc1cccc(COCC(=O)NC(C(N)=O)c2ccccc2F)c1 (stereo not given) | -4.55
13 | CCC1CC(=O)NCc2nc3sc(C)cn3c21 (stereo not given) | 5.27
14 | Cn1cc(NC(=O)N2CCC2c2ccccc2)ccc1=O (stereo not given) | -9.57
15 | Cn1cccc1C(=O)N1CCCN(CCCc2ccccc2)CC1 | -16.4
16 | COc1ccccc1-n1cc(C(=O)NCCCn2ccnn2)cn1 | -6.01
17 | NCC1Cc2cc(Cl)cc(-c3cncc(C(=O)N4CCCCC4)n3)c2O1 (stereo not given) | -53
18 | O=C(CN1CCS(=O)(=O)CC1)NC1CCCc2ccccc21 (stereo not given) | -0.82
19 | CN(C)CCN1C(=O)CCC12CCN(C(=O)CC1CC1)CC2 | 3.35
20 | CC(C)Cn1cnc2ccc(NC(=O)CCCn3cccn3)cc2c1=O | -4.06
21 | Cc1ccccc1C(C)NC(=O)CN1CCN(Cc2ccc(Cl)s2)CC1 (stereo not given) | 10.8
22 | N[C@@H]1c2ccccc2C2(CCN(C(=O)c3ccccc3O)CC2)[C@H]1O | 6.38

Row | Structure (SMILES) | cytotoxicity at 10 µM [%]
23 | CC(=O)N1Cc2ccccc2CC1C(=O)Nc1cc(C)ccn1 (stereo not given) | -4.5
24 | CS(=O)(=O)c1ccccc1N[C@@H]1c2ccccc2C[C@@H]1O | -40.5
25 | CCc1noc(CS(=O)(=O)C(C)c2nc(C3CC3)no2)n1 (stereo not given) | 11.3
26 | Cc1cc(C)n(NC(=O)c2ccccc2F)c(=O)c1 | -13.2
27 | O=C(c1ccncc1F)N1C[C@@H]2CC[C@H]1CN(Cc1cccnc1)C2 | 3.01
28 | Cc1ccnc(NCCNC(=O)C2CC3(CCNCC3)CN2C)c1 (stereo not given) | 2.69
29 | NC(=O)c1nc(-c2ccc(Cl)cc2Cl)oc1N | 2.66
30 | O=C(CCN1CCCC1c1cccc(F)c1)N1CCc2sccc2C1 (stereo not given) | -10.7
31 | CC(C)(C)c1c[nH]c([C@@H]2COCCN2C2CCNCC2)n1 | 6.07
32 | Cc1ccc(-c2noc(CN3CCC(N4CCNC4=O)CC3)n2)cc1 | 31
33 | CCN(CC)c1ncnc2c1CCN(CC1CCOCC1)CC2 | -81.5
34 | CCN1CCC(N2CCN(C)C3(CCC(=O)N(CCOC)CC3)C2)CC1 (stereo not given) | -0.724
35 | Cc1cccc(-c2ccc(C(=O)NCC3CCCOC3)c(=O)[nH]2)c1 (stereo not given) | -15.7
36 | C[C@]1(O)CCN(Cc2cncs2)C[C@@H]1Oc1cccc(F)c1 | 6.06
37 | COc1ncccc1C(=O)N1CC[C@H]2C[C@H](c3nnc(C)[nH]3)O[C@@H]2C1 | 2.4
38 | CN(CC(=O)NCc1ccccn1)C1CCCN(c2cccnn2)C1 (stereo not given) | -9.06
39 | Cc1nc(CN2C(=O)COC3(CCN(C)CC3)C2C)cs1 (stereo not given) | -128
40 | O=C(Nc1cccc(OCC(F)F)n1)c1ccncc1 | -6.02
41 | CN(C)CCO[C@@H]1CC[C@H]2[C@H]1OCCN2C(=O)c1ccncc1 | 5
42 | O=C(C1CNCCO1)N1CCC(c2cc(N3CCCC3)ncn2)CC1 (stereo not given) | 6.15
43 | CC(C)c1csc(C2CCCN(C(=O)c3ccc(=O)n(C)c3)C2)n1 (stereo not given) | -48.2
44 | O=C(C1CCCN(Cc2cccnc2)C1)N1CCc2sccc2C1 (stereo not given) | 7.99

Row | Structure (SMILES) | cytotoxicity at 10 µM [%]
45 | COCCCN1Cc2cccc(NC(=O)C(C)(C)C)c2C1 | 2.06
46 | CCN(C(=O)C(C)S(=O)(=O)Cc1nc(C)no1)c1ccccc1 (stereo not given) | 4.03
47 | CNC(=O)c1cccc(C2CNCCN2C(=O)c2ccn(C)n2)c1 (stereo not given) | -4.22
48 | COCCc1noc(CN2CCOC(Cn3cc(C)cn3)C2)n1 (stereo not given) | -4.18
49 | CC(C)(C)C(=O)N1CCN(Cn2nccc2-c2cccnc2)CC1 | 8.27
50 | COCc1cc(N2CCOCC2)n2nccc2n1 | -1.98
51 | CCn1nc(CC(C)C)cc1C(=O)N1CC(N2CCCCC2C)C1 (stereo not given) | -12.4
52 | CC(=O)NC[C@H]1C[C@@H]2CCN1C[C@@H]2c1cc(-c2cccs2)nn1C | -7.99
53 | C[C@H]1C[C@H]2CN(C(=O)c3ccncn3)CC[C@@H]2O1 | 4.93
54 | O=S(=O)(c1cncc(F)c1)N1CCSC2(CCCCC2)C1 | 9.48
55 | O=C(NC(c1ccccc1)c1cccnc1)C1CC1 (stereo not given) | 2.99
56 | Cc1ccc(OCC(=O)NS(=O)(=O)c2c(C)noc2C)cc1C | -1.96
57 | CC(C)(C)n1cc(C#N)cc1NC(=O)CCNC(=O)c1ccco1 | 1.95
58 | C=C(C)COc1cccc(CN(CC)Cc2noc(C)n2)c1 | -12
59 | CC(C)N(Cc1ccc(C(=O)O)o1)C(C)C | -1.2
60 | CCC(NCc1cc[nH]n1)c1nc(C(F)(F)F)cs1 (stereo not given) | 6.12
61 | CCc1nccn1C1CCCN(C(=O)c2cnn3ccc(C)nc23)C1 (stereo not given) | -9.68
62 | CCNC(=O)[C@@H]1C[C@H](N)CN1c1cc(CC)nc(N(C)C)n1 | -3.08
63 | Cc1c[nH]c(CN(C)C(=O)C(C)(C)NC(=O)c2cccs2)n1 | 3.08
64 | CS(=O)(=O)CCSC1CCN(c2ccccc2F)C1=O (stereo not given) | -7.68
65 | CC(=O)Nc1ccc(C(=O)NCCCn2cccc2)cc1 | -2.66
66 | Cc1ccc(CN2CCC3(CCCN3S(C)(=O)=O)CC2)s1 | -113

Row | Structure (SMILES) | cytotoxicity at 10 µM [%]
67 | CC(C)Nc1nc2c(c(NC3CC3)n1)CCN(C(=O)C1CCOC1)CC2 (stereo not given) | -145
68 | Cn1cnc2c1CCN(Cc1csc(-c3ccccc3)n1)C2 | -1.04
69 | O=C(O)c1ccnc(-c2ccnc(N3CCC4(CCO4)CC3)n2)c1 | -10.7
70 | Cn1c(CCNc2nccnc2C#N)nc2cc(Cl)ccc21 | -6
71 | CCNc1ncc(C2CC(=O)Nc3c2cnn3Cc2ccncc2)cn1 (stereo not given) | -6.87
72 | O=C(NCCCn1cccn1)C1(c2ccc(Br)cc2)CC1 | -0.0323
73 | Cc1cc(C(=O)NCC(O)CN2CCCC2=O)ccc1F (stereo not given) | 5.24
74 | CNC(=O)C1CN(Cc2cc(C)on2)CCN(C2CCOCC2)C1 (stereo not given) | 9.81
75 | CCOc1cc(CNC(=O)CNC(=O)CC2CCCCC2)ccn1 | 6.81
76 | OCc1cccc(OCc2ccon2)c1 | 0.266
77 | CC(C)(C)c1nnc(NCC(=O)N2CCc3sccc3C2)s1 | 5.62
78 | COc1c(CNCc2ccnc(N3CCCCC3)c2)c(C)nn1C | 10.1
79 | CC(C)c1nc(CN(C)Cc2ccc(O)c(C(=O)O)c2)cs1 | -4.24
80 | CCN1CC(CN(C)Cc2nc(-c3ccc(C)o3)oc2C)CC1=O (stereo not given) | 5.88
81 | COCc1cn(C[C@H]2C[C@@H]3CCN2C[C@@H]3C(=O)N2CCOCC2)nn1 | 4.45
82 | CCCn1ncc(C(=O)N2CCN(C3CCCC3)CC2)c1C | -151
83 | CC(=O)N1CCC(c2ccnc(Nc3cc(C(F)(F)F)ccn3)n2)C1 (stereo not given) | 11
84 | CC(C)c1noc(CCNC(=O)NCC2COc3ccccc3O2)n1 (stereo not given) | 1.03
85 | O=S(=O)(NCc1cccnc1OC1CCCC1)N1CCCCC1 | -3.82
86 | Fc1ccc2[nH]c(C3CCCN3CCCn3cccn3)nc2c1 (stereo not given) | 0.154
87 | COCC1CN(c2ccncn2)Cc2cnn(CC3CCCC3)c21 (stereo not given) | 4.83
88 | O=C(Cn1nc(N2CCOCC2)ccc1=O)Nc1nccs1 | -1.47

Row | Structure (SMILES) | cytotoxicity at 10 µM [%]
89 | O=S(=O)(NCC(O)c1ccc2c(c1)CCO2)c1ccccc1F (stereo not given) | -8.25
90 | CC(C)OCc1ncn2c1CN(CC1CC1)CCC2 | -68.9
91 | Cc1ccc(S(=O)(=O)N2CCN(CCCn3ccnc3)CC2)cc1 | -13.5
92 | O=C(CNCCn1cccn1)NCC1(c2ccccc2)CCC1 | -26.7
93 | CCN(C(=O)CN1CCCC1c1cccs1)c1ccccc1C (stereo not given) | 3.7
94 | CC1CCc2nc(O)c(C(=O)NCCCN3CCN(C)CC3)cc2C1 (stereo not given) | -11.6
95 | O=C(NC1CC1)c1ccc(SCc2cscn2)cc1 | 1.26
96 | CS(=O)(=O)CC1CCCN(c2ncnc3c2Cc2ccccc2OC3)C1 (stereo not given) | -7.41
97 | O=C(C[C@@H]1COC[C@H]2CN(C(=O)c3cccnc3)C[C@@H]12)N1CCCC1 | -118
98 | Cc1ccc(CN2CCCN(Cc3cscn3)CC2)cc1 | -8.47
99 | O=C(O)[C@@H]1CCN(C(=O)Cc2ccccn2)[C@@H]1c1ccc(F)cc1 | 4.22
100 | C[C@@H]1CN(CCOc2ccc(Cl)cc2)CC[C@@]1(O)C1CCOCC1 | 19.4
101 | O=C(CCc1nc(Cl)n[nH]1)NC1CCCN(CC2CCCCC2)C1 (stereo not given) | -11.4
102 | Cc1nnsc1CN1C[C@@H]2CC[C@H]1CN(Cc1ccccn1)C2 | -3.56
103 | Cn1cccc1C(=O)N1CCN(Cc2cccnc2)c2ncccc2C1 | 10.9
104 | Cc1ccc(-c2nc(CCNC(=O)NC3CCC(O)CC3)co2)cc1 (stereo not given) | -2.3
105 | O=C(O)c1cc(NS(=O)(=O)c2ccc(Cl)s2)ccc1N1CCOCC1 | -4.05
106 | Cc1cc(CN(C)C(=O)c2cc3c([nH]c2=O)CCCC3=O)no1 | -3.59
107 | CCn1cc(C(=O)Nc2ccccc2C(=O)OC)cn1 | -7.25
108 | O=C(NCC1(O)COCCN(Cc2cccc(O)c2)C1)c1cnccn1 (stereo not given) | -6.49
109 | CC(NCc1cccc(COC2CCCC2)c1)c1cnn(C)c1 (stereo not given) | 4.34
110 | O=C(CSC1=NS(=O)(=O)c2cc(F)ccc2N1)Nc1cccc(Cl)c1 | 3.92

From ChEMBL document CHEMBL4513216, “Probing the Open Global Health Chemical Diversity Library for Multistage-Active Starting Points for Next-Generation Antimalarials” (ACS Infect Dis, 2020)
